Measurements reported in ChEMBL document CHEMBL2150940, “Mechanism-based design, synthesis and biological studies of N⁵-substituted tetrahydrofolate analogs as inhibitors of cobalamin-dependent methionine synthase and potential anticancer agents” (Eur J Med Chem, 2012).

Legend:
Methionine synthase = Methionine synthase (Homo sapiens, UniProt Q99707); assay: Inhibition of methionine synthase in human HL60 cells using L-homocysteine as substrate incubated for 3 hrs prior to substrate addition measured after 10 mins spectrophotometric analysis; format: cell-based, HL-60
How it was run: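 HL60 cells (1 × 10⁶/well) were serum-starved, then exposed 3 h to varied compound concentrations, lysed in HEPES pH 7.5 buffer and cleared at 4 °C. Lysate was mixed with potassium phosphate pH 7.2, DTT, 5-methyltetrahydrofolate, SAM and hydroxocobalamin (stock levels given) and preincubated 5 min at 37 °C. L-homocysteine started a 10 min 37 °C reaction. HCl/formic acid stop at 80 °C 10 min; A350 read.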

Dihydrofolate reductase = molecular target: T1, Dihydrofolate reductase (Homo sapiens, UniProt P00374); assay: Inhibition of human recombinant DHFR using dihydrofolate as substrate by spectrophotometric analysis
T1 sequence (P00374 whole entry): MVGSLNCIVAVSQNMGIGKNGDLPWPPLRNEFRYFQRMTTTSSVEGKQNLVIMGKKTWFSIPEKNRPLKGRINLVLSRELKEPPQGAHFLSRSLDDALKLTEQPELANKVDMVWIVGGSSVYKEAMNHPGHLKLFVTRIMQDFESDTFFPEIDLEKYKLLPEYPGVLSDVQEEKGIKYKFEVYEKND
How it was run: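 Recombinant human DHFR was followed spectrophotometrically in 0.1 mM dihydrofolate, 0.3 mM NADPH and 100 mM KCl, pH 7.5, at 32 °C.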

BGC-823 = assay: Antiproliferative activity against human BGC823 cells after 48 hrs; format: functional, cell-based; conditions: BGC-823, 48 h
How it was run: (§1)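 Cells kept in RPMI-1640 with 10% fetal bovine serum, penicillin (100 units mL⁻¹) and streptomycin at 37 °C in humidified 5% CO₂. Exponentially growing cells were exposed to a range of compound concentrations for 48 h. Growth inhibition was read by MTT and SRB assays. Values are means of three independent experiments.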

HeLa = assay: Antiproliferative activity against human HeLa cells after 48 hrs; format: functional, cell-based; how it was run: as §1
SK-OV-3 [1] = assay: Antiproliferative activity against human SKOV3 cells after 48 hrs; format: functional, cell-based; conditions: SK-OV-3, 48 h; how it was run: as §1
KB = assay: Antiproliferative activity against human KB cells after 48 hrs; format: functional, cell-based; how it was run: as §1
Bel-7402 = assay: Antiproliferative activity against human Bel7402 cells after 48 hrs; format: functional, cell-based; conditions: Bel-7402, 48 h; how it was run: as §1
SK-OV-3 [2] = assay: Ratio of MTX IC50 to compound IC50 for human SKOV3 cells; format: functional

Sequence of Methionine synthase (Q99707 whole entry): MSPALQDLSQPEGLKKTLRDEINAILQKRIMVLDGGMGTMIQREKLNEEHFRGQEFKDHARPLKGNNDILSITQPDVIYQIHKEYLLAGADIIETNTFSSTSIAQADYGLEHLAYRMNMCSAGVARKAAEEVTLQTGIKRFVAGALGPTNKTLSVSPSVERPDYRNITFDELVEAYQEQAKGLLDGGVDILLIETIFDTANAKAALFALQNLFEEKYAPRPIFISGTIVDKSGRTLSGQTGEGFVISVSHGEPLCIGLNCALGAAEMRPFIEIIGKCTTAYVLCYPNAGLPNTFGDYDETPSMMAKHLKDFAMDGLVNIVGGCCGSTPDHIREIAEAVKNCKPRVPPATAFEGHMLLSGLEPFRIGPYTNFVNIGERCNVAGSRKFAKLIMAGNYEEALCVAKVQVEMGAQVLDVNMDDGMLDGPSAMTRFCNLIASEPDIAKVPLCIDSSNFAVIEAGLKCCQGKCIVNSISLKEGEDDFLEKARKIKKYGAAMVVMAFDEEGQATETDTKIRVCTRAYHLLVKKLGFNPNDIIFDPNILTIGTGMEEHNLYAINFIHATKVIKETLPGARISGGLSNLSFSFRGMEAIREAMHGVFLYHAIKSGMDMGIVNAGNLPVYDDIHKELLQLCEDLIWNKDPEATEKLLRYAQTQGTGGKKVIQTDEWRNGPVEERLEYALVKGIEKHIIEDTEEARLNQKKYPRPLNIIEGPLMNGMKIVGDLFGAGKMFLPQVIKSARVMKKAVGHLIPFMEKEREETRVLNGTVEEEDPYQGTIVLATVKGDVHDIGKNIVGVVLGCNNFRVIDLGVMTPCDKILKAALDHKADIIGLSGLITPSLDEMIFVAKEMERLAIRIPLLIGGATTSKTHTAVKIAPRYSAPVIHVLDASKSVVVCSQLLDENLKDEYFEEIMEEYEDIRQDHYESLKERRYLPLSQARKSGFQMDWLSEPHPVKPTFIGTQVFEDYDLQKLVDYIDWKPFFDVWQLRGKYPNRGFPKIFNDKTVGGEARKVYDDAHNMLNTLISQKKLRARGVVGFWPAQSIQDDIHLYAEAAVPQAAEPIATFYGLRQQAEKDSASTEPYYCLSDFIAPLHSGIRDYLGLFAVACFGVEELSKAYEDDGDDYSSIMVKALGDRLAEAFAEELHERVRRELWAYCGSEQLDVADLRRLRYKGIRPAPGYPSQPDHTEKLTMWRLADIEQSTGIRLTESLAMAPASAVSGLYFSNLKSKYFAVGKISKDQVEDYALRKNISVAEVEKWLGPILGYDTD

Structure (SMILES)	IC50 (Methionine synthase) [µM]	IC50 (Dihydrofolate reductase) [µM]	IC50 (BGC-823) [µM]	IC50 (HeLa) [µM]	IC50 (SK-OV-3 [1]) [µM]	IC50 (KB) [µM]	IC50 (Bel-7402) [µM]	Ratio IC50 (SK-OV-3 [2])
CC(=O)N(CC1CCc2nc(N)nc(N)c2N1)c1ccc(C(=O)N[C@@H](CCC(=O)O)C(=O)O)cc1 (mixture of isomers)	> 100	0.033	> 100	> 100	> 100	31.1	> 100	
C=CCN(CC1CCc2nc(N)nc(N)c2N1CC=C)c1ccc(C(=O)N[C@@H](CCC(=O)O)C(=O)O)cc1 (some centres undefined)	15.9				50.2	6.72		
Nc1nc(N)c2c(n1)CCC(CNc1ccc(C(=O)N[C@@H](CCC(=O)O)C(=O)O)cc1)N2 (mixture of isomers)	87.9				0.24	> 100		
Nc1nc(N)c2nc(CNc3ccc(C(=O)N[C@@H](CCC(=O)O)C(=O)O)cc3)ccc2n1	> 100	0.018	0.01	0.003	0.01	2.7	18.3	
C=CCN1c2c(N)nc(N)nc2CCC1CNc1ccc(C(=O)N[C@@H](CCC(=O)O)C(=O)O)cc1Br (some centres undefined)	21				> 100	> 100		
CN(CC1CCc2nc(N)nc(N)c2N1C=O)c1ccc(C(=O)N[C@@H](CCC(=O)O)C(=O)O)cc1 (some centres undefined)	8.11	0.032	6.9	6	> 100	> 130	65.2	
C=CCN1c2c(N)nc(N)nc2CCC1CNc1ccc(C(=O)N[C@@H](CCC(=O)O)C(=O)O)cc1 (some centres undefined)	27.8				0.87	> 100		
Cc1ccc(S(=O)(=O)N2c3c(N)nc(N)nc3CCC2CN(C)c2ccc(C(=O)N[C@@H](CCC(=O)O)C(=O)O)cc2)cc1 (some centres undefined)	55	1.07	0.289	0.434	0.45	0.336	0.325	
C=CCN1c2c(N)nc(N)nc2CCC1CN(C)c1ccc(C(=O)N[C@@H](CCC(=O)O)C(=O)O)cc1 (some centres undefined)	> 100	0.42	2.09	0.227	0.573	> 100	61.5	

Further lines, with some results ahead:

IC50 (Methionine synthase) [µM]	IC50 (Dihydrofolate reductase) [µM]	IC50 (BGC-823) [µM]	IC50 (HeLa) [µM]	IC50 (SK-OV-3 [1]) [µM]	IC50 (KB) [µM]	IC50 (Bel-7402) [µM]	Structure (SMILES)	Ratio IC50 (SK-OV-3 [2])
				0.06	20.9		CN(Cc1cnc2nc(N)nc(N)c2n1)c1ccc(C(=O)N[C@@H](CCC(=O)O)C(=O)O)cc1 [METHOTREXATE]	
1.43				0.042	> 100		Nc1nc(N)c2c(n1)CCC(CNc1ccc(C(=O)N[C@@H](CCC(=O)O)C(=O)O)cc1Br)N2CC(Br)CBr (some centres undefined)	1.4
1.73	> 100	27	41.6	34.6	20	12.3	CC(=O)N(CC1CCc2nc(N)nc(N)c2N1C=O)c1ccc(C(=O)N[C@@H](CCC(=O)O)C(=O)O)cc1 (some centres undefined)	
> 100	0.033						CN(CC1CCc2nc(N)nc(N)c2N1)c1ccc(C(=O)N[C@@H](CCC(=O)O)C(=O)O)cc1 (mixture of isomers)	
66.4	0.8	0.18	0.13	37.4	> 100	64.7	Nc1nc(N)c2c(n1)CCC1CN(c3ccc(C(=O)N[C@@H](CCC(=O)O)C(=O)O)cc3)CN21 (some centres undefined)	
